Results reported in ChEMBL document CHEMBL4765243, “Discovery of Novel Bromophenol-Thiosemicarbazone Hybrids as Potent Selective Inhibitors of Poly(ADP-ribose) Polymerase-1 (PARP-1) for Use in Cancer” (J Med Chem, 2019).
Activity calls are given as the source filed them. The calls are words filed in the database; no cut-off is given here.

Columns and labels:
Bel-7402 = test: Antiproliferative activity against human Bel-7402 cells assessed as cell growth inhibition incubated for 48 hrs by MTT assay; assay type: functional, cell-based; details: Bel-7402, 48 h
How it was run: (§1)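 Cells seeded in 96-well plates and exposed to compounds for 48 h; viability read by MTT. Each experiment repeated three times. SK-OV-3 grown in McCOY's 5A, Bel-7402 and HL-7702 in RPMI-1640, HepG2 in DMEM, Caco-2 in MEM.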

SK-OV-3 [1] = test: Induction of cell cycle arrest in human SKOV3 cells assessed as reduction in CDK1 expression at 2.5 to 10 uM incubated for 48 hrs by western blot analysis; assay type: functional, cell-based; details: dose 2.5-10 µM
SK-OV-3 [2] = test: Antitumor activity against human SKOV3 cells xenografted in Balb/c nude mouse assessed as reduction in Ki67 expression in tumor at 25 to 50 mg/kg, po for 21 days by immunohistochemistry analysis; assay type: functional, organism-based; details: dose 25-50 mg/kg, time 21.0 day
How it was run: (§2)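 SK-OV-3 xenografts in female BALB/c nude mice were dosed orally at 25 or 50 mg/kg in 0.5% CMC-Na for 21 days. Tumours were then snap-frozen in liquid nitrogen or fixed in 10% neutral-buffered formalin. Analysis used western blotting, H&E and immunohistochemistry on paraffin sections (Ki67, γ-H2AX).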

[3] = Subacute toxicity in SPF Kunming mouse assessed as induction of death at 1000 mg/kg, po administered for 14 days and measured on day 14; assay type: organism-based; details: in vivo, 336 h, time 14 day
How it was run: (§3)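 Twenty SPF Kunming mice (18 - 22 g), half male and half female, randomised into 2 groups of 5 males + 5 females. Treated group dosed orally at 1000 mg/kg once daily for 14 days. Death, clinical signs and body weight monitored. After 14 days: isoflurane anaesthesia, decapitation, tissues collected for H&E histology.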

[4] = molecular target: T1, Poly [ADP-ribose] polymerase 1 (Homo sapiens, UniProt P09874); test: Inhibition of PARP-1 in human SKOV3 cells assessed as increase in gammaH2AX expression level at 2.5 to 10 uM incubated for incubated for 48 hrs by western blot analysis; assay type: cell-based; details: SK-OV-3, dose 2.5-10 µM
T1 sequence (P09874 whole entry): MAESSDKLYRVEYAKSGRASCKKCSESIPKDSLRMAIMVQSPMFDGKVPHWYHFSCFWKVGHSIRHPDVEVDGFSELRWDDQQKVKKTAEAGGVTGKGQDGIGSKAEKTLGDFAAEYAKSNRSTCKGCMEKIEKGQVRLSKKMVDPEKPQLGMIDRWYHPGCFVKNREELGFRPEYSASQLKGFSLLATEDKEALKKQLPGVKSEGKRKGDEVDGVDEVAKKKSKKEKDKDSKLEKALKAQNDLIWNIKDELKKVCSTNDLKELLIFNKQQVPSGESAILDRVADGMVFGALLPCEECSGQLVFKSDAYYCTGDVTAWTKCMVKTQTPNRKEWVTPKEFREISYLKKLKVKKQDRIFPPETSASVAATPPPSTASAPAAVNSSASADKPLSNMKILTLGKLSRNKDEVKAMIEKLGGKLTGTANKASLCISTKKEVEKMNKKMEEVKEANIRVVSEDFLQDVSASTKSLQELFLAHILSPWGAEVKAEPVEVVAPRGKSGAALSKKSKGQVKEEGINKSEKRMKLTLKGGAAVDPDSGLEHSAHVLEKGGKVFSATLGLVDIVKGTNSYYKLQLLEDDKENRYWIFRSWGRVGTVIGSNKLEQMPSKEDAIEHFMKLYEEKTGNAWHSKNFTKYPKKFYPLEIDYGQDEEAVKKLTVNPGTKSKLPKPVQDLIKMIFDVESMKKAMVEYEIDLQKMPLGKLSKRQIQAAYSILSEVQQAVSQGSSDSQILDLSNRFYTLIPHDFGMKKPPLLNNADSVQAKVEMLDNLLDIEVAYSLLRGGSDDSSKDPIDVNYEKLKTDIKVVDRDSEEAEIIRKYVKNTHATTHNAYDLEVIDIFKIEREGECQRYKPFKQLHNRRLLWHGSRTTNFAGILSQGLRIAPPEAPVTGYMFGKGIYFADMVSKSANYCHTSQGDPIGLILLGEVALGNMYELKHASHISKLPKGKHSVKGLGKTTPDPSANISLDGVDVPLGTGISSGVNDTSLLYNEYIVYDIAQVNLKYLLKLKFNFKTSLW
How it was run: (§4)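 SK-OV-3 cells were grown in McCOY's 5A, seeded in 6-well plates and treated for 48 h. Lysate proteins were separated by 8-15 % SDS-PAGE and transferred to PVDF membranes. Membranes were blocked in 5 % nonfat milk, probed with primary antibody overnight at 4 °C and with HRP secondary antibody for 1 h at room temperature, then detected by enhanced chemiluminescence. Images are representative of 3 independent experiments.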

[5] = Subacute toxicity in SPF Kunming mouse assessed as change in body weight at 1000 mg/kg, po administered for 14 days and measured on day 14; assay type: organism-based; details: in vivo, 336 h, time 14 day; how it was run: as §3
[6] = Volume of distribution at steady state in Sprague-Dawley rat at 2 mg/kg, iv by LC/MS/MS analysis; assay type: ADME, organism-based; details: in vivo, read-out: Vdss
How it was run: (§5)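 Male Sprague-Dawley rats, 4 per group, dosed once orally at 10 mg/kg or intravenously at 2 mg/kg. Blood taken from the saphenous vein for plasma. Drug levels measured by LC-MS-MS, with parameters derived by noncompartmental analysis.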

[7] = Subacute toxicity in SPF Kunming mouse assessed as change in liver at 1000 mg/kg, po administered for 14 days by H and E staining based microscopic analysis; assay type: organism-based; details: in vivo, 336 h, time 14 day; how it was run: as §3
[8] = molecular target: T1, Poly [ADP-ribose] polymerase 1; test: Inhibition of PARP-1 in human SKOV3 cells assessed as decrease in MCM2 protein expression level at 2.5 to 10 uM incubated for 48 hrs by western blot analysis; assay type: cell-based; details: SK-OV-3, dose 2.5-10 µM; how it was run: as §4
[9] = molecular target: Poly [ADP-ribose] polymerase 2 (Homo sapiens, UniProt Q9UGN5); test: Inhibition of human recombinant N-terminal GST-tagged PARP-2 expressed in Baculovirus infected Sf9 cells assessed as reduction in NAD+-dependent ADP ribosylation using histone mixture (H2A and H2B) as substrate in presence of activated DNA incubated for 30 mins by chemiluminescence assay
Sequence of Poly [ADP-ribose] polymerase 2 (Q9UGN5 whole entry): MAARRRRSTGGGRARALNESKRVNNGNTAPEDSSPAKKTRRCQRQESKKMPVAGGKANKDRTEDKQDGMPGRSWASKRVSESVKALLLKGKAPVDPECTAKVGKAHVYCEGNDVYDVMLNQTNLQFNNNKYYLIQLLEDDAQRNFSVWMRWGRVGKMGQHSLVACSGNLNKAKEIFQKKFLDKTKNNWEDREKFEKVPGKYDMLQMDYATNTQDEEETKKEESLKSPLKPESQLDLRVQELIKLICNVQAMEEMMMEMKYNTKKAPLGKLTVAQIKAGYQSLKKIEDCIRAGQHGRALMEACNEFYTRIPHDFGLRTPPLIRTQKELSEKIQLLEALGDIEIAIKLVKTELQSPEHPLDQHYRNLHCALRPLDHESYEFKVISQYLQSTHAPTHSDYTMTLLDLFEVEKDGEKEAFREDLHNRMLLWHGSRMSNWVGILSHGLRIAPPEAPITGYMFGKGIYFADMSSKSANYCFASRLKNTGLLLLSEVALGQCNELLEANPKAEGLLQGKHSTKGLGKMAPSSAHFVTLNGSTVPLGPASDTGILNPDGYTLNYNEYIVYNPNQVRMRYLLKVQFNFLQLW

SK-OV-3 [10] = test: Antiproliferative activity against human SK-OV-3 cells assessed as cell growth inhibition incubated for 48 hrs by MTT assay; assay type: functional, cell-based; details: SK-OV-3, 48 h; how it was run: as §1
[11] = molecular target: T1, Poly [ADP-ribose] polymerase 1; test: Inhibition of PARP-1 in human SKOV3 cells assessed as decrease in MCM5 protein expression level at 2.5 to 10 uM incubated for 48 hrs by western blot analysis; assay type: cell-based; details: SK-OV-3, dose 2.5-10 µM; how it was run: as §4
SK-OV-3 [12] = test: Induction of autophagy in human SKOV3 cells assessed as LC3-I protein expression at 10 uM incubated for 48 hrs by western blot analysis; assay type: functional, cell-based
How it was run: (§6)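 SK-OV-3 cells in 6-well plates treated 48 h. Lysates separated by 8-15% SDS-PAGE and transferred to PVDF. Membranes blocked in 5% milk and probed overnight at 4 °C with LC3 or Beclin 1 antibodies. HRP secondary applied 1 h at room temperature; detection by ECL.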

[13] = Subacute toxicity in SPF Kunming mouse assessed as clinical changes at 1000 mg/kg, po administered for 14 days and measured on day 14; assay type: organism-based; details: in vivo, 336 h, time 14 day; how it was run: as §3
[14] = Acute toxicity in SPF Kunming mouse assessed as abnormality at 100 to 1000 mg/kg, po administered as single dose and measured upto 14 days post drug administration; assay type: organism-based; details: in vivo, 336 h, dose 100-1000 mg/kg, time <=14 day
How it was run: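 Single oral dose groups at 0 (physiological saline blank, equal volume), 100, 500 and 1000 mg/kg. Mice housed with free access to water and food in stainless cages, 25 ± 1 °C, 12-h light/dark cycle. Survival, body weight and abnormalities recorded up to 14 days post-treatment.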

SK-OV-3 [15] = test: Induction of cell cycle arrest in human SKOV3 cells assessed as reduction in cyclin B1 expression at 2.5 to 10 uM incubated for 48 hrs by western blot analysis; assay type: functional, cell-based; details: dose 2.5-10 µM
[16] = AUC (0 to infinity) in Sprague-Dawley rat at 2 mg/kg, iv by LC/MS/MS analysis; assay type: ADME, organism-based; set-up: route intravenous, time infinity, dose 2 mg/kg; details: in vivo
[17] = MRT in Sprague-Dawley rat at 10 mg/kg, po by LC/MS/MS analysis; assay type: ADME, organism-based; details: in vivo; how it was run: as §5
[18] = Total plasma clearance in Sprague-Dawley rat at 2 mg/kg, iv by LC/MS/MS analysis; assay type: ADME, organism-based; how it was run: as §5
SK-OV-3 [19] = test: Induction of autophagy in human SKOV3 cells transfected with GFP-LC3 assessed as increase in LC3 dot accumulation at 10 uM incubated for 48 hrs by TEM analysis; assay type: functional, cell-based; details: in the assay text read “fluorescence microscopy” for “TEM analysis”
How it was run: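 SK-OV-3 cells on glass coverslips infected with Ad-mCherry-GFP-LC3B for 24 h. Cells then treated at 10 µM for 48 h, fixed in 4% paraformaldehyde and examined by fluorescence microscopy.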

[20] = Toxicity in Balb/c nude mouse xenografted with human SKOV3 cells assessed as histological changes in liver at 25 to 50 mg/kg, po for 21 days by H and E staining based microscopic analysis; assay type: organism-based; details: in vivo, 504 h, dose 25-50 mg/kg, time 21 day; how it was run: as §2
SK-OV-3 [21] = test: Induction of autophagy in human SKOV3 cells assessed as LC3-II protein expression at 10 uM incubated for 48 hrs by western blot analysis; assay type: functional, cell-based; how it was run: as §6
[22] = Cytotoxicity against human HL7702 cells assessed as cell growth inhibition at 20 uM incubated for 48 hrs by MTT assay relative to control; assay type: cell-based; details: HL7702 (L02) cells

COc1cc(/C=N/NC(N)=S)c(Br)c(Br)c1OC
IC50 (Bel-7402): 5.45 µM | Activity (SK-OV-3 [1]): Active | Activity (SK-OV-3 [2]): Active | Activity [3]: Non-Toxic | inhibition [4]: Active | Activity [5]: Non-Toxic | Vd [6]: 6.1 L/kg | Activity [7]: Non-Toxic | inhibition [8]: Active | IC50 [9]: > 1 µM | IC50 (SK-OV-3 [10]): 2.39 µM | inhibition [11]: Active | Activity (SK-OV-3 [12]): Active | Activity [13]: Non-Toxic | Activity [14]: Non-Toxic | Activity (SK-OV-3 [15]): Active | AUC [16]: 0.886 µM·h | MRT [17]: 3.76 h | clearance [18]: 88.7 mL/min/kg | Activity (SK-OV-3 [19]): Active | Activity [20]: Non-Toxic | Activity (SK-OV-3 [21]): Active | inhibition at 48 h, 20 µM [22]: 89.9%
